Measured values from ChEMBL document CHEMBL3112391, “Ethoxysanguinarine Induces Inhibitory Effects and Downregulates CIP2A in Lung Cancer Cells” (ACS Med Chem Lett, 2014).
Active and inactive are the calls of the source. The rule behind the calls is not given here.

Legend:
NCI-H1975 [1] = assay: Cytotoxicity against human NCI-H1975 cells assessed as growth inhibition after 48 hrs by MTT assay; assay type: functional, cell-based; details: NCI-H1975, 48 h
Outline: (§1)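 Lung cancer cell lines (adenocarcinoma, squamous and large cell lines) exposed to 0.5−10 μM for 48 h; viability read by MTT; IC50 taken from the dose–response.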

A549 [2] = assay: Downregulation of CIP2A protein expression in human A549 cells after 24 hrs by Western blot analysis; assay type: functional, cell-based
Outline: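 A549 cells were incubated with ESG at a series of concentrations, including 3.5 and 10 μM, for 24 h. Cell lysates were immunoblotted for CIP2A.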

NCI-H1975 [3] = assay: Downregulation of CIP2A protein expression in human NCI-H1975 cells after 24 hrs by Western blot analysis; assay type: functional, cell-based
Outline: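 H1975 cells were incubated with ESG at a series of concentrations, including 1 and 2 μM, for 24 h. Cell lysates were Western blotted with anti-CIP2A antibody.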

A549 [4] = assay: Downregulation of CIP2A mRNA expression in human A549 cells after 24 hrs by RT-PCR analysis; assay type: functional, cell-based
Outline: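 Cells exposed to ESG for 24 h. CIP2A transcript level was measured by real-time quantitative RT-PCR.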

A549 [5] = assay: Cytotoxicity against human A549 cells assessed as growth inhibition after 48 hrs by MTT assay; assay type: functional, cell-based; details: A549, 48 h; outline: as §1
[6] = molecular target: Protein CIP2A (Homo sapiens) (UniProt Q8TCG1); assay: Inhibition of CIP2A in human NCI-H1975 cells assessed as potentiation of cisplatin-induced PARP cleavage at 1 uM after 24 hrs by Western blot analysis; assay type: cell-based
Outline: (§2)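 Cells cultured 24 h with test agent and/or cisplatin; lysates immunoblotted for PARP cleavage.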

A549 [7] = assay: Cytotoxicity against human A549 cells assessed as growth inhibition at 5 uM after 24 hrs by MTT assay in presence of pan-caspase inhibitor z-VAD.fmk; assay type: functional, cell-based
Outline: (§3)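 Cells pretreated 1 h with z-VAD-fmk (20 μM), then exposed for 24 h (H1975 at 1.5 μM, A549 at 5 μM); viability by MTT.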

[8] = molecular target: Protein CIP2A (Homo sapiens) (UniProt Q8TCG1); assay: Inhibition of CIP2A in human NCI-H1975 cells assessed as downregulation of p-AKT protein expression at 1 to 2.5 uM after 24 hrs by Western blot analysis; assay type: cell-based
Outline: (§4)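 H1975 or A549 cells incubated 24 h across a concentration series; whole-cell lysates immunoblotted for CIP2A, c-Myc, pAKT and total AKT.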

NCI-H460 = assay: Cytotoxicity against human NCI-H460 cells assessed as growth inhibition after 48 hrs by MTT assay; assay type: functional, cell-based; details: NCI-H460, 48 h; outline: as §1
A549 [9] = assay: Induction of apoptosis in human A549 cells assessed as decrease in pro-caspase-9 protein expression at 1 to 10 uM after 24 hrs by Western blot analysis; assay type: functional, cell-based
Outline: (§5)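 H1975 or A549 cells treated 24 h at various concentrations; lysates immunoblotted for apoptosis markers (PARP, caspases).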

NCI-H1975 [10] = assay: Induction of apoptosis in human NCI-H1975 cells assessed as decrease in pro-caspase-8 protein expression at 1 to 2.5 uM after 24 hrs by Western blot analysis; assay type: functional, cell-based; outline: as §5
[11] = Cytotoxicity against human 95-D cells assessed as growth inhibition after 48 hrs by MTT assay; assay type: functional, cell-based; outline: as §1
[12] = molecular target: Protein CIP2A (Homo sapiens) (UniProt Q8TCG1); assay: Inhibition of CIP2A in human NCI-H1975 cells assessed as potentiation of cisplatin-induced cell growth inhibition at 1 uM after 24 hrs by MTT assay; assay type: cell-based
Outline: (§6)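 Cells treated 24 h with test agent, cisplatin or both (H1975: 1 μM with 10 μM cisplatin; A549: 3.5 μM with 20 μM cisplatin); viability by MTT.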

[13] = molecular target: Protein CIP2A (Homo sapiens) (UniProt Q8TCG1); assay: Induction of FLAG-tagged CIP2A (unknown origin) proteolysis transfected in human A549 cells after 4 to 12 hrs; assay type: cell-based
Outline: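 A549 cells transfected 24 h with Flag-CIP2A, then treated over a time course; whole-cell lysates probed with anti-Flag.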

A549 [14] = assay: Induction of apoptosis in human A549 cells assessed as PARP cleavage at 1 to 10 uM after 24 hrs by Western blot analysis; assay type: functional, cell-based; outline: as §5
A549 [15] = assay: Induction of apoptosis in human A549 cells assessed as decrease in pro-caspase-8 protein expression at 1 to 10 uM after 24 hrs by Western blot analysis; assay type: functional, cell-based; outline: as §5
[16] = molecular target: Protein CIP2A (Homo sapiens) (UniProt Q8TCG1); assay: Inhibition of CIP2A in human NCI-H1975 cells assessed as downregulation of c-Myc protein expression at 1 to 2.5 uM after 24 hrs by Western blot analysis; assay type: cell-based; outline: as §4
[17] = Cytotoxicity against human SPC-A1 cells assessed as growth inhibition after 48 hrs by MTT assay; assay type: functional, cell-based; details: SPCA1, 48 h; outline: as §1
[18] = Cytotoxicity against human L78 cells assessed as growth inhibition after 48 hrs by MTT assay; assay type: functional, cell-based; details: L78, 48 h; outline: as §1
A549 [19] = assay: Downregulation of CIP2A protein expression in human A549 cells at 3.5 to 10 uM after 24 hrs by Western blot analysis; assay type: functional, cell-based; outline: as §4
A549 [20] = assay: Induction of apoptosis in human A549 cells assessed as PARP cleavage at 5 uM after 24 hrs by Western blot analysis in presence of pan-caspase inhibitor z-VAD.fmk; assay type: functional, cell-based
Outline: (§7)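 Cells pretreated 1 h with z-VAD-fmk (20 μM), then exposed for 24 h (H1975 at 1.5 μM, A549 at 5 μM); lysates immunoblotted for PARP and its cleavage fragment.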

[21] = molecular target: Protein CIP2A (Homo sapiens) (UniProt Q8TCG1); assay: Inhibition of CIP2A in human A549 cells assessed as potentiation of cisplatin-induced cell growth inhibition at 3.5 uM after 24 hrs by MTT assay; assay type: cell-based; outline: as §6
[22] = molecular target: Protein CIP2A (Homo sapiens) (UniProt Q8TCG1); assay: Inhibition of CIP2A in human A549 cells assessed as potentiation of cisplatin-induced PARP cleavage at 3.5 uM after 24 hrs by Western blot analysis; assay type: cell-based; outline: as §2
[23] = Cytotoxicity against human GLC82 cells assessed as growth inhibition after 48 hrs by MTT assay; assay type: functional, cell-based; details: GLC82, 48 h; outline: as §1
[24] = molecular target: Protein CIP2A (Homo sapiens) (UniProt Q8TCG1); assay: Induction of CIP2A proteolysis in human A549 cells at 5 uM after 4 hrs in presence of protein synthesis inhibitor cycloheximide; assay type: cell-based
Outline: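 A549 cells given 100 μg/mL cycloheximide with or without 5 μM test agent over a time course; whole-cell lysates probed for CIP2A.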

[25] = molecular target: Protein CIP2A (Homo sapiens) (UniProt Q8TCG1); assay: Inhibition of CIP2A in human A549 cells assessed as downregulation of p-AKT protein expression at 1 to 10 uM after 24 hrs by Western blot analysis; assay type: cell-based; outline: as §4
A549 [26] = assay: Downregulation of CIP2A mRNA expression in human A549 cells at 1 to 10 uM after 24 hrs by RT-PCR analysis; assay type: functional, cell-based
Outline: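 CIP2A transcript measured by real-time quantitative RT-PCR after 24 h treatment.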

NCI-H1975 [27] = assay: Downregulation of CIP2A protein expression in human NCI-H1975 cells at 1 to 2 uM after 24 hrs by Western blot analysis; assay type: functional, cell-based; outline: as §4
A549 [28] = assay: Cytotoxicity against human A549 cells assessed as growth inhibition at 5 uM after 24 hrs by MTT assay in presence of PP2A inhibitor okadaic acid; assay type: functional, cell-based
Outline: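 A549 cells pretreated 2 h with okadaic acid (25 nM), then 5 μM test agent for 24 h; viability by MTT.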

NCI-H1975 [29] = assay: Induction of apoptosis in human NCI-H1975 cells assessed as decrease in pro-caspase-9 protein expression at 1 to 2.5 uM after 24 hrs by Western blot analysis; assay type: functional, cell-based; outline: as §5
NCI-H1975 [30] = assay: Cytotoxicity against human NCI-H1975 cells assessed as growth inhibition at 1.5 uM after 24 hrs by MTT assay in presence of pan-caspase inhibitor z-VAD.fmk; assay type: functional, cell-based; outline: as §3
NCI-H1975 [31] = assay: Induction of apoptosis in human NCI-H1975 cells assessed as PARP cleavage at 1.5 uM after 24 hrs by Western blot analysis in presence of pan-caspase inhibitor z-VAD.fmk; assay type: functional, cell-based; outline: as §7
[32] = molecular target: Protein CIP2A (Homo sapiens) (UniProt Q8TCG1); assay: Inhibition of CIP2A in human A549 cells assessed as downregulation of c-Myc protein expression at 1 to 10 uM after 24 hrs by Western blot analysis; assay type: cell-based; outline: as §4
NCI-H1975 [33] = assay: Induction of apoptosis in human NCI-H1975 cells at 0.5 to 2.5 uM after 24 hrs by annexin V/propidium iodide staining-based flow cytometric analysis; assay type: functional, cell-based
Outline: (§8)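 H1975 or A549 cells treated 24 h at various concentrations; apoptosis scored by annexin V/propidium iodide staining and flow cytometry.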

A549 [34] = assay: Downregulation of CIP2A protein expression in human A549 cells at 5 uM by Western blot analysis; assay type: functional, cell-based; details: TDE = time-dependent effect
Outline: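 A549 cells treated with 5 μM over a time course; lysates immunoblotted for CIP2A.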

A549 [35] = assay: Induction of apoptosis in human A549 cells at 2.5 to 10 uM after 24 hrs by annexin V/propidium iodide staining-based flow cytometric analysis; assay type: functional, cell-based; outline: as §8
NCI-H1975 [36] = assay: Induction of apoptosis in human NCI-H1975 cells assessed as PARP cleavage at 1 to 2.5 uM after 24 hrs by Western blot analysis; assay type: functional, cell-based; outline: as §5
[37] = molecular target: Protein CIP2A (Homo sapiens) (UniProt Q8TCG1); assay: Inhibition of CIP2A in human A549 cells assessed as induction of PP2A activity at 5 uM after 4 to 8 hrs by Western blot analysis; assay type: cell-based
Outline: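 A549 cells exposed to 5 μM over a time course, lysed, and PP2A activity measured in the lysates.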

With C=C1C(=O)[C@]23[C@H](O)[C@H]1CC[C@H]2[C@@]12CO[C@@]3(O)C[C@@H]1C(C)(C)CC[C@@H]2OC(C)=O [RABDOCOETSIN B] the IC50 (NCI-H1975 [1]) was 10300 nM, the Activity (A549 [2]) was “Active” and the Activity (NCI-H1975 [3]) was “Active”. The Activity (A549 [4]) was “Active” and the IC50 (A549 [5]) was 14200 nM.

In the case of CCOC1c2c(ccc3c2OCO3)-c2ccc3cc4c(cc3c2N1C)OCO4 (stereo not given), the IC50 (NCI-H1975 [1]) is reported as 1290 nM, the inhibition [6] is reported as “Active” and the “growth inhibition (GI)” value (A549 [7]) is reported as “inactive”. The inhibition [8] was “Active”, the IC50 (NCI-H460) was 1560 nM and the Activity (A549 [9]) was “Active”. For the same compound, the Activity (NCI-H1975 [10]) was “Active”, the IC50 [11] was 2000 nM and the inhibition [12] was “Active”. For the same compound, the Activity [13] was “Active”, the Activity (A549 [14]) was “Active” and the Activity (A549 [15]) was “Active”. The inhibition [16] was “Active”, the IC50 [17] was 1100 nM and the IC50 [18] was 1000 nM. For the same compound, the Activity (A549 [19]) was “Active”, the Activity (A549 [20]) was “inactive” and the inhibition [21] was “Active”. The inhibition [22] was “Active”, the IC50 [23] was 1300 nM and the Activity [24] was “Active”. The inhibition [25] was “Active”, the Activity (A549 [26]) was “Active” and the Activity (NCI-H1975 [27]) was “Active”. For the same compound, the “growth inhibition (GI)” value (A549 [28]) was “inactive”, the IC50 (A549 [5]) was 2740 nM and the Activity (NCI-H1975 [29]) was “Active”. The “growth inhibition (GI)” value (NCI-H1975 [30]) was “inactive”, the Activity (NCI-H1975 [31]) was “inactive” and the inhibition [32] was “Active”. The Activity (NCI-H1975 [33]) was “Active”, the Activity (A549 [34]) was “tde” and the Activity (A549 [35]) was “Active”. The Activity (NCI-H1975 [36]) was “Active” and the inhibition [37] was “Active”.
